What is called CC50 is the concentration at which the toxic effect on the cells reaches its halfway point. Read a high CC50 as lower toxicity to the cells. As a reminder, the IC50 is the concentration that inhibits the measured activity by half.

Some results are limits rather than exact numbers.

Series [1] is described as follows: Cytotoxicity assay. The note with it: human, MRC-5 cells. The class given is cell-based.
The test system of series [2] is HCoV-229E. The series can be described thus: Antiviral activity against HCoV-229E in MRC-5 cells. The format is cell-based, human coronavirus 229E. The note with it: for Inhibition of HCoV-229E infection (in words): MRC-5 cells; for IC50: Human coronavirus 229E, MRC5, 24 h, read-out: IC50 ± SD. The gist of the method: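 MRC-5 cells were seeded at 20,000/well in duplicate per drug and condition and grown to 80 % confluency. Virus was adsorbed at MOI 0.1 PFU/cell in FBS-free DMEM for 1 h at 37 °C, then removed. Serial dilutions of test compound in 1 % FBS DMEM were added for 24 h, at doses below MTT-determined cytotoxicity. Cells were fixed with PFA, saponin-permeabilised and stained with anti-N antibody, Alexa 488 secondary and DAPI, then imaged by widefield fluorescence. Infection was normalised to the untreated infected control (100 %). IC50 came from a nonlinear dose-effect fit. Three replicate experiments.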

For `O=c1c(O)c(-c2cc(O)c(O)c(O)c2)oc2cc(O)cc(O)c12` [Myricetin], it took 434 µM to reach half-maximal cytotoxicity in series [1] (CC50 at 24 h).

Turning to `Oc1ccc(/C=C/c2cc(O)cc(O)c2)cc1` [Resveratrol], the “Inhibition of HCoV-229E infection (in words)” value (shortened to “Inhibition”) in series [2] is on record as “inhibit 229E virus”.

Turning to `CO[C@H]1C[C@@H]2CC[C@@H](C)[C@@](O)(O2)C(=O)C(=O)N2CCCC[C@H]2C(=O)O[C@H]([C@H](C)C[C@@H]2CC[C@@H](OCCO)[C@H](OC)C2)CC(=O)[C@H](C)/C=C(\C)[C@@H](O)[C@@H](OC)C(=O)[C@H](C)C[C@H](C)/C=C/C=C/C=C/1C` [Everolimus], the “Inhibition” value in series [2] is “inhibit 229E virus”.

For the compound `O=C1c2c(O)cc(O)cc2OC(c2ccc(O)c(O)c2)C1O` (stereo not shown) [Taxifolin], the “Inhibition” value in series [2] is given as “inhibit 229E virus”.

`CO[C@H]1C[C@@H]2CC[C@@H](C)[C@@](O)(O2)C(=O)C(=O)N2CCCC[C@H]2C(=O)O[C@H]([C@H](C)C[C@@H]2CC[C@@H](O)[C@H](OC)C2)CC(=O)[C@H](C)/C=C(\C)[C@@H](O)[C@@H](OC)C(=O)[C@H](C)C[C@H](C)/C=C/C=C/C=C/1C` [Sirolimus]: the “Inhibition” value in series [2] is listed as “inhibit 229E virus”.

With `C[C@H]1O[C@@H](O[C@H]2[C@@H](O)C[C@H](O[C@H]3[C@@H](O)C[C@H](O[C@H]4CC[C@@]5(C)[C@H](CC[C@@H]6[C@@H]5C[C@@H](O)[C@]5(C)[C@@H](C7=CC(=O)OC7)CC[C@]65O)C4)O[C@@H]3C)O[C@@H]2C)C[C@H](O)[C@@H]1O` [Digoxin], the “Inhibition” value in series [2] was “inhibit 229E virus”.

Consider `COc1cc([C@H]2Oc3cc([C@H]4Oc5cc(O)cc(O)c5C(=O)[C@@H]4O)ccc3O[C@@H]2CO)ccc1O` [SilibininA, Silibinin A], for which the “Inhibition” value in series [2] is given as “inhibit 229E virus”.

For the compound `CC(=O)Oc1ccccc1C(=O)O` [Aspirin], the IC50 in series [2] came out at 1000 µM. Also, in series [1], the CC50 at 24 h was 1100 µM.

Regarding `C=C1C2CCC(C2)C1(C)C` (stereo not shown) [Camphene], half-maximal cytotoxicity in series [1] (CC50 at 24 h) was put at 72000 µM.

Turning to `CC(=O)NS(=O)(=O)c1ccc(N)cc1` [Sulfacetamide], in series [1], the CC50 at 24 h was over 1000 µM.

With `C[C@@H]1CC[C@H]2C(C)(C)[C@H]3C[C@@]12CC[C@@]3(C)O` [alpha-cedrol], in series [2], the “Inhibition” value is “inhibited 229E but their CC50 was close to the IC50”.

For the compound `O=c1c(O)c(-c2ccc(O)c(O)c2)oc2cc(O)cc(O)c12` [Quercetin], the “Inhibition” value in series [2] is listed as “inhibit 229E virus”.

As for `CC1=CC[C@@H](C(C)(C)O)CC1` [Alpha-terpineol], the IC50 in series [2] came to 382 ± 107 µM. For the same compound, in series [1], the midpoint of cytotoxicity, the CC50 at 24 h, lay at 1060 µM.

As to `CC1(C)CC[C@]2(C(=O)O)CC[C@]3(C)C(=CC[C@@H]4[C@@]5(C)CC[C@H](O)C(C)(C)[C@@H]5CC[C@]43C)[C@@H]2C1` [Oleanolic acid], the half-maximal cytotoxic concentration (CC50) at 24 h in series [1] was found to be 25200 µM.

Take `CCC(C)(C)C(=O)O[C@H]1C[C@@H](C)C=C2C=C[C@H](C)[C@H](CC[C@@H]3C[C@@H](O)CC(=O)O3)[C@H]21` [Simvastatin]: the “Inhibition” value in series [2] was “inhibit 229E virus”.

With `CCc1c(-c2ccccc2)c(-c2ccccc2)nn1-c1ccccc1-c1cccc(OCC(=O)O)c1` [BMS309403], in series [2], the “Inhibition” value was “inhibited 229E but their CC50 was close to the IC50”.

For the compound `CC(=O)O[C@H]1C[C@H](O[C@H]2[C@@H](O)C[C@H](O[C@H]3[C@@H](O)C[C@H](O[C@H]4CC[C@@]5(C)[C@H](CC[C@@H]6[C@@H]5C[C@@H](O)[C@]5(C)[C@@H](C7=CC(=O)OC7)CC[C@]65O)C4)O[C@@H]3C)O[C@@H]2C)O[C@H](C)[C@H]1O[C@@H]1O[C@H](CO)[C@@H](O)[C@H](O)[C@H]1O` [Lanatoside C], in series [2], the “Inhibition” value is given as “inhibit 229E virus”.

Compound `C=C1CC/C=C(\C)CC[C@@H]2[C@@H]1CC2(C)C` [(-)-Trans-Caryophyllene] returned a CC50 at 24 h in series [1] of 1840 µM.

`OCC(S)CS` (stereo not shown) [Dimercaprol]: in series [2], the “Inhibition” value is recorded as “inhibited 229E but their CC50 was close to the IC50”.

On to `CCC(C)n1ncn(-c2ccc(N3CCN(c4ccc(OCC5COC(Cn6cncn6)(c6ccc(Cl)cc6Cl)O5)cc4)CC3)cc2)c1=O` (stereo not shown) [Itraconazole], for which the “Inhibition” value in series [2] is “inhibit 229E virus”.

The values are drawn from publication PMC10247892 (Biomedicine & Pharmacotherapy, 2023).
